In ChEMBL document CHEMBL4619807, “Exploration of Alternative Scaffolds for P2Y14 Receptor Antagonists Containing a Biaryl Core” (J Med Chem, 2020):
In brackets after ≈: the same amount, converted by molar mass. Activity calls are given as the source filed them. No cut-off for these calls is given here.

How the values were obtained:
Homo sapiens = organism: Homo sapiens; test: Selectivity index, ratio of IC50 for inhibition of MRS4174 binding to human P2Y14R expressed in CHO cells to IC50 for inhibition of MRS4174 binding to mouse P2Y14R expressed in […] cells; assay type: cell-based
Method in brief: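 Ratio of human to mouse IC50 from fluorescent-tracer binding. Human P2Y14R was in CHO cells in a 96-well format. Mouse P2Y14R was in HEK293 cells, with 30 min antagonist pre-incubation and then 20 nM tracer for 30 min at 37 °C. Both read by flow cytometry.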

[1] = Binding affinity to sigma 2 receptor (unknown origin); set-up: species or system Homo sapiens
[2] = biological target: Sigma non-opioid intracellular receptor 1 (Homo sapiens, UniProt Q99720); test: Binding affinity to sigma 1 receptor (unknown origin)
Chain of Sigma non-opioid intracellular receptor 1 (Q99720 whole entry): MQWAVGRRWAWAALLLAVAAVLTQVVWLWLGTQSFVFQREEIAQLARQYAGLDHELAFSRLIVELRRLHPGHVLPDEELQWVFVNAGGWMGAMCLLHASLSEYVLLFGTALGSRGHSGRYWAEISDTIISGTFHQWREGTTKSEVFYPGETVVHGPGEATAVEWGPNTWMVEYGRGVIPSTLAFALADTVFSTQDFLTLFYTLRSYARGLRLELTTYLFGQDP

[3] = biological target: Delta-type opioid receptor (Homo sapiens, UniProt P41143); test: Binding affinity to DOR (unknown origin)
Chain of Delta-type opioid receptor (P41143 whole entry): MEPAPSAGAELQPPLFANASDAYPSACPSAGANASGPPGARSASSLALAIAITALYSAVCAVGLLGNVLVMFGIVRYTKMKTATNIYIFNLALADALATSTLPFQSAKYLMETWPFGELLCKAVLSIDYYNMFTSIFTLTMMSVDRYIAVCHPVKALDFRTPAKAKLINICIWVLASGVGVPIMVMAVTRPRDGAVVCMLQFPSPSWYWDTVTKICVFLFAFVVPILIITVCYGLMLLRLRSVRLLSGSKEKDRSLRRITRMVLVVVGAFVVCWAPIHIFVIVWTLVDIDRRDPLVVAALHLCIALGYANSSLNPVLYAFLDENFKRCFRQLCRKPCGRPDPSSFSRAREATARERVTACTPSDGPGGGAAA

P2Y purinoceptor 14 [4] = biological target: T1, P2Y purinoceptor 14 (Homo sapiens, UniProt Q15391); test: Inhibition of MRS4174 binding to human P2Y14R expressed in CHO cells pre-incubated for 30 mins before MRS4174 addition and further incubated for 30 mins at pH 7.4 by flow cytomtery based competitive fluorescence assay; assay type: cell-based
T1 sequence (Q15391 whole entry): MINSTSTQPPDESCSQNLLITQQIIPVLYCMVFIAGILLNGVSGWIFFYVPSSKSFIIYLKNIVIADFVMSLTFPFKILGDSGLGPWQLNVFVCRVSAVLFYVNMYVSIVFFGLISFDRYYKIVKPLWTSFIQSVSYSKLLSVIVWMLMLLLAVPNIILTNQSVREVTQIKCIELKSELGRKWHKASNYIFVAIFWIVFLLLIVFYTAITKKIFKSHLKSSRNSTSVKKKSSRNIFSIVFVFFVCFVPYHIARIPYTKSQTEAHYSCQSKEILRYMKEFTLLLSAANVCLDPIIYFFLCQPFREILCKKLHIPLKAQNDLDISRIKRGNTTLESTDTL

P2Y purinoceptor 14 [5] = biological target: T2, P2Y purinoceptor 14 (Mus musculus, UniProt Q9ESG6); test: Inhibition of MRS4174 binding to mouse P2Y14R expressed in HEK293 cells pre-incubated for 30 mins before MRS4174 addition and further incubated for 30 mins by flow cytomtery based competitive fluorescence assay; assay type: cell-based
T2 sequence (Q9ESG6 whole entry): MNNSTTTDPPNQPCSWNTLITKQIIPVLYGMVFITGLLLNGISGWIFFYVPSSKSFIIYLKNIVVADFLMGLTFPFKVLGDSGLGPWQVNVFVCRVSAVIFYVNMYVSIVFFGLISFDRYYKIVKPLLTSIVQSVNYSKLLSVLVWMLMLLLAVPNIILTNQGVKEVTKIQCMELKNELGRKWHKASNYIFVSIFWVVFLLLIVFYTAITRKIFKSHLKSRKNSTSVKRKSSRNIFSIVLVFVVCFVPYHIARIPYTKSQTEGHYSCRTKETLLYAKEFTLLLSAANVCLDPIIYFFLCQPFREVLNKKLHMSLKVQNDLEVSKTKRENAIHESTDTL
Method in brief: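 Competitive whole-cell binding in HEK293 cells stably expressing N-terminally HA-tagged mouse P2Y14R, grown in a 24-well plate to 80–90% confluency. Antagonist given at 1 nM–100 μM in serum-containing EMEM for 30 min at 37 °C, then tracer added at 20 nM final for 30 min.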

Mus musculus = test: Antiasthmatic activity in Aspergillus oryzae protease-mediated C57BL/6J mouse model of allergic asthma assessed as reduction in eosinophil infiltration in bronchoalveolar lavage fluid at 10 mg/kg, ip dosed 30 mins before OVA aerosol challenge and measured 2 days post-challenge by cell differential count assay; assay type: functional, organism-based
Cannabinoid receptor 2 [6] = biological target: T3, Cannabinoid receptor 2 (Homo sapiens, UniProt P34972); test: Agonist activity at CB2 receptor (unknown origin)
T3 sequence (P34972 whole entry): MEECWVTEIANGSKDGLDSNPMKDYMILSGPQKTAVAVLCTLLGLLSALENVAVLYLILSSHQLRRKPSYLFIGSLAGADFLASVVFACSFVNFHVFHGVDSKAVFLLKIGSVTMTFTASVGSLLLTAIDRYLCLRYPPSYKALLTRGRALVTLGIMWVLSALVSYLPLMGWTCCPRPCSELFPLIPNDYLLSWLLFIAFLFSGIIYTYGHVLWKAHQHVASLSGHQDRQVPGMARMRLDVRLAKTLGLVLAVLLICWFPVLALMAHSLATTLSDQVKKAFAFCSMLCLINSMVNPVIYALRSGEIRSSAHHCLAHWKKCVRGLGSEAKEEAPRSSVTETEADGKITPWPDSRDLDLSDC
Method in brief: (§1)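 Tested through the Psychoactive Drug Screening Program as functional agonist and antagonist at CB1 and CB2 cannabinoid receptors, with an upper test concentration of 10 μM.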

Cannabinoid receptor 1 [7] = biological target: T4, Cannabinoid receptor 1 (Homo sapiens, UniProt P21554); test: Antagonist activity at CB1 receptor (unknown origin); method in brief: as §1
T4 sequence (P21554 whole entry): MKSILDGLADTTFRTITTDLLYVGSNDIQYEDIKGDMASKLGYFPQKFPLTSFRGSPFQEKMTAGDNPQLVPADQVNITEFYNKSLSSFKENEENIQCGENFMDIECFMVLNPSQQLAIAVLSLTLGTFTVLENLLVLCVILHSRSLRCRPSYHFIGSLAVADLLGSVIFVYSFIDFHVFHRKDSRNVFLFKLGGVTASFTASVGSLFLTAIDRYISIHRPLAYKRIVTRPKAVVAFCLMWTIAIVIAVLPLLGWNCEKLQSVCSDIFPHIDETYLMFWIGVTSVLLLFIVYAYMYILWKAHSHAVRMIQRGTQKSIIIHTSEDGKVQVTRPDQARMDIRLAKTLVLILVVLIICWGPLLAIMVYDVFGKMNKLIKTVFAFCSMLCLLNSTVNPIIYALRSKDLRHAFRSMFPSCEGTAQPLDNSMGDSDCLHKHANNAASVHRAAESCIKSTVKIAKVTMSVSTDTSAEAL

Cannabinoid receptor 1 [8] = biological target: T4, Cannabinoid receptor 1; test: Agonist activity at CB1 receptor (unknown origin); method in brief: as §1
[9] = Aqueous solubility at pH 7.4 by pION method; assay type: physicochemical; settings: buffer
Method in brief: (§2)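 Equilibrium aqueous solubility measured by the pION method at pH 4.0 and at pH 7.4, in μg/mL; mean ± SD.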

Cannabinoid receptor 2 [10] = biological target: T3, Cannabinoid receptor 2; test: Antagonist activity at CB2 receptor (unknown origin); method in brief: as §1
[11] = Aqueous solubility at pH 4 by pION method; assay type: physicochemical; settings: buffer; method in brief: as §2
[12] = Binding affinity to 5HT6 receptor (unknown origin); set-up: species or system Homo sapiens

O=C(O)c1cc(-c2ccc(N3CCNCC3)cc2)cc(-n2cc(-c3ccc(C(F)(F)F)cc3)nn2)c1
Ratio IC50 (Homo sapiens): 2.1
Ki [1]: 6.7 µM

NC(=O)c1ccc(-c2cc(C(=O)O)cc(-c3cn(-c4ccc(C(F)(F)F)cc4)nn3)c2)cc1
Ki [2]: 0.5 µM
Ki [3]: 2.48 µM
Ki [1]: 2.91 µM

O=C(O)c1cc(-c2ccc(C34CCNCC3C4)cc2)cc(-n2cc(-c3ccc(C(F)(F)F)cc3)nn2)c1 (stereo not drawn)
IC50 (P2Y purinoceptor 14 [4]): 0.359 µM
Ratio IC50 (Homo sapiens): 3.3
Ki [3]: 2.63 µM
IC50 (P2Y purinoceptor 14 [5]): 1.16 µM
Ki [1]: 0.3 µM

C#CCCCCN1CCC(c2ccc(-c3cc(C(=O)O)cc4cc(-c5ccc(C(F)(F)F)cc5)ccc34)cc2)CC1
Activity (Mus musculus): Active

NC(=O)c1cc(-c2ccc(C3CCNCC3)cc2)cc(-n2cc(-c3ccc(C(F)(F)F)cc3)nn2)c1
IC50 (P2Y purinoceptor 14 [4]): > 100 µM

O=C(O)c1cc(-c2ccc(C3CCNCC3)cc2)cc(-n2cc(-c3ccc(C(F)(F)F)cc3)nn2)c1
Activity (Mus musculus): inactive

O=C(O)c1cc(-c2ccc(C3CCNCC3)cc2)c2ccc(-c3ccc(C(F)(F)F)cc3)cc2c1 [PPTN]
EC50 (Cannabinoid receptor 2 [6]): > 10 µM
EC50 (Cannabinoid receptor 1 [7]): > 10 µM
EC50 (Cannabinoid receptor 1 [8]): > 10 µM
solubility [9]: 0.36 µg/mL (≈ 0.757 µM)
Activity (Mus musculus): Active
EC50 (Cannabinoid receptor 2 [10]): > 10 µM
solubility [11]: 1.1 µg/mL (≈ 2.31 µM)

NC(=O)c1ccc(-c2cc(C(=O)O)cc(-n3cc(-c4ccc(C(F)(F)F)cc4)nn3)c2)cc1
Ratio IC50 (Homo sapiens): 3.4
Ki [12]: 6.89 µM
IC50 (P2Y purinoceptor 14 [5]): 0.902 µM
